Measured values of several laboratories.
Protocols differ between the studies behind these lines.

Compound | test | system | setting | endpoint | value
CC(C)CC(=O)OC[C@H]1O[C@@](C#N)(c2ccc3c(N)ncnn23)[C@H](O)[C@@H]1O | general toxicity | beagle dog | oral, multiple doses | NOAEL | 100 mg/kg/day
CCOC(=O)c1c(NC(=O)CNC(C)C)sc2c1CCCCC2 | – | male mouse, brain | intraperitoneal, 100 mg/kg, single dose | Tmax | 30 min
O=c1c2cc(Cl)c(CO)cc2[nH]c(=S)n1Cc1cncnc1 | – | Caco-2 | 10 µM, 90 min, pH 7.4 | efflux ratio | ~2
CC(C)NCC(O)COc1cccc2ccccc12 (stereo not shown) | – | Caco-2 | 10 µM, 2 h, pH 7.4 | efflux ratio | 0.7
O=c1c2cc(Cl)c(CO)cc2[nH]c(=S)n1Cc1cccnc1 | – | Caco-2 | 10 µM, 90 min, pH 7.4 | efflux ratio | ~2
COc1cc(C(=O)c2nc(-c3cccc4[nH]ccc34)c[nH]2)cc(OC)c1OC | – | male CD-1 mouse, plasma | intraperitoneal, 15 mg/kg | Tmax | 8.4 min
Cc1[nH]c(C)c(S(=O)(=O)Nc2ccc(S(F)(F)(F)(F)F)cc2)c1C(=O)N1CCC(F)(F)C1 | – | mouse, brain | intraperitoneal, 40 mg/kg | Tmax | 120 min
C[C@H]1O[C@@H](O[C@H]2[C@@H](O)C[C@H](O[C@H]3[C@@H](O)C[C@H](O[C@H]4CC[C@@]5(C)[C@H](CC[C@@H]6[C@@H]5C[C@@H](O)[C@]5(C)[C@@H](C7=CC(=O)OC7)CC[C@]65O)C4)O[C@@H]3C)O[C@@H]2C)C[C@H](O)[C@@H]1O | – | Caco-2 | 10 µM, 2 h, pH 7.4 | efflux ratio | 8.9
N=C(N)NCCC[C@H](NC(=O)[C@H](Cc1ccccc1)NC(=O)[C@H](CCC(N)=O)NC(=O)OCc1ccccc1)C(=O)c1nccs1 | – | female C57BL/6 mouse, plasma | intravenous, 5 mg/kg | Tmax | 5 min
CC(=O)c1c(C)c2cnc(Nc3ccc(C4CCN(CCS(C)(=O)=O)CC4)cn3)nc2n(C2CCCC2)c1=O | – | Caco-2 | 10 µM | efflux ratio | 0.96
